ADAM10 inh: human ADAM10 inhibitors, primary screen, biochemical, QFRET, HTS | Disintegrin and metalloproteinase domain-containing protein 10 (Homo sapiens), O14672 | recombinant ADAM10, EDANS/DABCYL FRET peptide cleavage, 3 h | inhibition, % at 7 µM | 370,000 compounds, 0.62% hits | AID 720582, 2013;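 active means inhibition above a per-campaign cutoff equal to the mean of compounds falling between control-based bounds plus 3 SD, cut at about 20% in these data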;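 further: 0% = DMSO wells while the 100% control is not disclosed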
Target sequence (O14672 214-748 limits assumed): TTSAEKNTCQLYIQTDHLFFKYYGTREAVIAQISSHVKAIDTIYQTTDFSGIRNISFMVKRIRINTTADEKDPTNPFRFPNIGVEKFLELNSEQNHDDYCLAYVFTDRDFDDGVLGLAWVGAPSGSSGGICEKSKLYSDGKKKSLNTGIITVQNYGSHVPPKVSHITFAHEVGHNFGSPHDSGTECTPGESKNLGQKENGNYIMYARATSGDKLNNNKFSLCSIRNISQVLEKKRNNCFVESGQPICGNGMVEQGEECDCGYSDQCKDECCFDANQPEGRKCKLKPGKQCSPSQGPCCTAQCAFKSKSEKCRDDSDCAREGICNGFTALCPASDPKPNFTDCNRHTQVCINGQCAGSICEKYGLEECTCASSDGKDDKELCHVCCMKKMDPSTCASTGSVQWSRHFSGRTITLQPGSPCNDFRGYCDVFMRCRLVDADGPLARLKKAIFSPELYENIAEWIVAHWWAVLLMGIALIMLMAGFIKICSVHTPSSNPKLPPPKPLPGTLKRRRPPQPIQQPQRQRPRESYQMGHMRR
ADAM17 inh: ADAM17 inhibitors, primary screen, biochemical, QFRET; Disintegrin and metalloproteinase domain-containing protein 17 (Homo sapiens), P78536; recombinant ADAM17, EDANS/DABCYL FRET peptide cleavage; inhibition, % at 6.95 µM; 370,000 compounds, 0.83% hits;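 active means inhibition above the mean of compounds lying between control limits plus 3 SD, set per campaign, cut at about 8.5% in these data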;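 further: 0% = DMSO-only wells as the low control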
SKN-1 inh: suppressors of acrylamide-induced Pgst-4::GFP reporter in worms, primary screen, SKN-1 inhibitor project, whole organism, uHTS, GFP/RFP fluorescence ratio, strain VP596 | C. elegans VP596 Pgst-4::GFP/RFP ratio, 24 h | 360,000 compounds, 0.49% hits | inhibition, % at 21.8 µM;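 active means interference check ratio from 0.5 to 1.5 plus GFP to RFP signal ratio inhibition reaching or exceeding a fixed threshold, cut at about 30% in these data, passing the limit was not always enough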
GRIN3A LBD mod: binders of NR3A ligand-binding domain, primary screen, biophysical, differential scanning fluorimetry, uHTS | 340,000 compounds, 2.5% hits | NR3A LBD differential scanning fluorimetry, Tm shift; 0% = protein alone, 100% = glycine-bound protein | Tm shift relative to glycine control, % at 25 µM | Glutamate receptor ionotropic, NMDA 3A (GRIN3A) ligand-binding domain;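 active means melting temperature shift of at least 10% of the positive control shift, at one fixed dose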
MT1-MMP act inh: blockers of MT1-MMP proenzyme processing, primary screen, HT1080 RFP-PRO-GFP cells, GFP/RFP fluorescence. GFP/RFP ratio fluorescence, overnight; percent of plate control window, DMSO zero. GFP/RFP ratio change, % at 20 µM. 360,000 compounds, 0.061% hits;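 active means GFP/RFP ratio change of at least 30% with cell ATP level not reduced by more than half and red fluorescence within 50% of control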
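Test system: HT1080 RFP-PRO-GFP cells; Benchmarks: DMSO and RFP-L50D-GFP cell wells; Timing: cells overnight before dosing, compound overnight, 37 °C, 5% CO2; Compound: one 20 µM compound dose with 1% DMSO; Read-out: GFP/RFP fluorescence ratio.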
MPTP inh: mitochondrial permeability transition pore inhibitors, primary screen, biochemical, isolated mouse mitochondria, absorbance; Ca2+ swelling absorbance, 30 min; inhibition, % at 10 µM; 360,000 compounds, 1.4% hits; AID 602449, 2012;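 active means inhibition of 50% or more, scaled per plate between neutral and stimulator controls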;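 further: 0% = DMSO wells given calcium and 100% = 1 mM EGTA wells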
Rh123 counter: fluorescence retest of MPTP screen hits in isolated mitochondria, single concentration. membrane potential, Rhodamine 123 fluorescence. shares compounds with MPTP inh. 5,000 compounds, 78% hits. inhibition, % at 10 µM; in the data active means inhibition above about 22%;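 further: 0% = DMSO vehicle and 100% = positive control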
MPTP abs DR: mitochondrial permeability transition pore inhibitors, dose response, biochemical, absorbance, uHTS hits. shares compounds with MPTP inh. isolated mitochondria swelling. IC50, µM. 780 compounds, 58% hits; in the data active means IC50 below about 20 µM
MPTP counter DR: fluorescent counter-screen in isolated mitochondria, dose response, counter-screen for MPTP inhibitor project, biochemical, fluorescence, uHTS hits | shares compounds with MPTP inh | isolated mitochondria counterscreen, fluorescence read-out | IC50, µM | 780 compounds, 49% hits | AID 651564, 2012; in the data active means IC50 below about 80 µM
Numbers without * were called inactive; i = inactive; x = not tested or not shown; ! = not confirmed by another sample. Rows were chosen to be rich in hits. Some 4.7% of all compounds tested hit in one or more screens of this group.

SMILES	ADAM10 inh	ADAM17 inh	SKN-1 inh	GRIN3A LBD mod	MT1-MMP act inh	MPTP inh	Rh123 counter	others
CCC(Sc1nnc2c3ccccc3n(CC)c2n1)C(=O)Nc1sc2c(c1C#N)CCCC2 (configuration not stated)	-12	0	11	-7	-1	4	x
CCCCOc1ccc(S(=O)(=O)Nc2cccnc2)cc1	-3	0	4	-2	8	72*	59*
CCCN(C(=O)Cn1ncc2c([nH]c3ccccc32)c1=O)c1ccccc1C	-6	-5	15	-1	3	1	x
O=C(Nc1ccc(F)cc1)Nc1nnc(COc2ccccc2F)s1	7	7	-1	36*	-2	83*	83*
COc1cccc(NC(=O)c2cccc(C(=O)Nc3cccc(OC)c3)n2)c1	-7	0	6	-7	2	1	x
C=CCC(NCc1ccccc1)c1ccccc1 (configuration not stated)	-7	-4	-9	-5	-1	0	x
Cc1ccc(S(=O)(=O)CC(=O)N(CCCN(C)C)c2nc3ccc(C)cc3s2)cc1	-4	5	-10	1	3	90*	-12	MPTP abs DR=4.5*;MPTP counter DR=75*
CCOC(=O)/C(C#N)=C1/C=CN(C)C(C)=N1	6	2	7	-1	-10	2	x
Cc1cc(NC(=O)c2ccc3c(c2)C(=O)N(Cc2ccccc2)C3=O)no1	-9	-4	0	2	6	1	x
CCc1cccc(C)c1NC(=O)CSc1nnc(-c2cc3cc(Br)ccc3o2)n1CC	5	0	24	-4	0	92*	84*
CO/N=C/C(C#N)c1ncc(C(F)(F)F)cc1Cl (configuration not stated)	x	x	-1	-6	6	99*	92*
Cc1cc(OCC(=O)Nc2ccncc2)cc(C)c1Cl	7	3	5	-2	9	94*	84*
COC(=O)c1cc(=O)nc(NN=C2c3ccccc3-c3ccccc32)s1	1	2	9	x	28	58*	51*
CC(C)c1cc(C(=O)NC2CCCc3c2cnn3-c2ccccc2F)no1 (configuration not stated)	-2	0	-3	-1	-3	22	x
COc1ccc(/C=C2\OC(=O)c3c(OC)cccc32)cc1OC	i	-321	9	3	5	-14	x
CC(=O)N(\C=C/C=C/C=C1\Sc2ccccc2C1=O)c1ccccc1	-1	1	27	-4	-6	62*	62*
O=S(=O)(c1ccccc1)c1cnc(-c2cccnc2)nc1-c1ccc(Cl)c(Cl)c1	5	3	1	0	-2	2	x
C=CC[C@H](CC(=O)N(CCO)Cc1ccccc1)C(=O)N[C@@H](COC(=O)[C@H](CC=C)CC(=O)OC(C)(C)C)Cc1c[nH]c2ccccc12	13	5	6	-14	-12	0	x
O=C(Nc1cc(S(=O)(=O)Nc2ccccc2Cl)ccc1O)c1ccc(F)cc1F	1	0	-3	-9	11	59*	68*
C=CCn1c(C)cc(C2=NNC(=NC(C)(C)C)SC2)c1C	-33	-8	-2	-3	-7	101*	76*
Nc1nc2ccc(Cl)cc2cc1C(=O)NCc1ccccc1Br	-68	-18	x	x	x	x	x
O=C1c2ccccc2C(=O)N1CCc1csc(-c2ccc(F)cc2)n1	8	3	12	5	4	-2	x
Nc1cc(Cl)cc2c1-c1ccc(Cl)cc1C2O (configuration not stated)	0	-1	22	2	-2	2	x
Cc1cccc(/N=C/c2c(C)[nH]n(-c3ccccc3)c2=O)n1	-5	-1	-9	0	-3	1	x
COc1ccccc1N(C(C)=O)C1=C(Cl)C(=O)c2ccccc2C1=O	-6	3	5	x	-165	51*	95*
SMILES	ADAM10 inh	ADAM17 inh	SKN-1 inh	GRIN3A LBD mod	MT1-MMP act inh	MPTP inh	Rh123 counter	others
CCCCCCCCCCCCCCCC[n+]1ccccc1	4	-3	18	-7	-7	53*!	107*
O=C(CCN1C(=O)/C(=C/c2ccccc2)SC1=S)NCCCN1CCOCC1	-9	0	-6	-3	-1	74*	4	MPTP abs DR=i;MPTP counter DR=63*
FC(F)(F)c1ccc(NC(=S)NC2CCCCC2)cc1	14	3	13	1	-5	99*	78*
O=[N+]([O-])c1ccc(O)c(/C=N/Nc2ccccc2Cl)c1	7	-4	8	0	-1	94*	91*
O=C(O)c1cc(N2C(=O)CCC2=O)ccc1Cl	-5	-3	6	0	4	-1	x
Cc1ccc(S(=O)(=O)CCC(=O)OCC(=O)Nc2ncc(Cl)cc2Cl)cc1	-99	-26	20	-1	-2	0	x
Cc1ccc(Nc2cc(C)nc(NCc3ccccc3)n2)cc1	5	3	6	-3	-12	56*	45*
O=C(Nc1ccc(F)c(Cl)c1)Nc1ccc(Cl)cn1	0	-1	14	-1	0	87*	96*
C=CCn1c(CNC(=O)c2cccs2)nnc1SCc1ccc(Cl)cc1Cl	-1	1	0	0	-6	4	x
COc1ccc(CC(=O)Nc2cc(S(=O)(=O)N3CCOCC3)ccc2N2CCCC2)cc1	1	-1	3	x	1	0	x
CN1CCN(NC(=O)c2cc(-c3ccc(Br)s3)nc3ccccc23)CC1	-341	-104	25	0	-1	82*	-17	MPTP abs DR=15*;MPTP counter DR=>80
CS(=O)(=O)N(CC(=O)N1CCOCC1)Cc1ccccc1	-5	-2	10	0	-1	0	x
CN1N=C(C(=O)N2CCc3c([nH]c4ccccc34)C2c2ccccc2Cl)CCC1=O (configuration not stated)	1	0	-5	-1	-2	-1	x
